Source: ChEMBL document CHEMBL1122365, “Substituted 1,4-naphthoquinones vs. the ascitic sarcoma 180 of mice” (J Med Chem, 1983)
Values after ≈ are worked out from the molar mass of the structure shown.

Experiments:
[1] = Effective dose that would give a 25% increase in the survival time against the ascitic sarcoma 180 in mice; type: functional, Mus musculus
Summary of the method: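 Swiss mice given 10⁶ ascitic sarcoma 180 cells ip on day 0, then one ip dose of compound daily on days 1-3, with several dose levels. T/C is the mean survival of treated mice over the survival of untreated mice. ED25 is the daily dose giving T/C = 125%, interpolated or extrapolated from a semilog plot of T/C vs. log dose.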

[2] = Solubility in water was determined; type: physicochemical
[3] = test system: Mus musculus; test: Maximum survival by an optimum dose at 4 mg/kg in treated to that of untreated mice; type: functional
[4] = Partition coefficient (logP); type: physicochemical; conditions: octanol/water
Summary of the method: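 Shake-flask method: four samples per compound (1.50–20.0 mg) each equilibrated between known volumes of 1-octanol and water. Solute concentration measured spectroscopically in the water phase; octanol-phase concentration taken by difference. Partition coefficient is the ratio of the two concentrations.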

[5] = Tested for acute toxicity which is the single dose given intraperitoneally that will kill one-half of the mice within 5 days; type: organism-based; conditions: mouse, in vivo, ip
[6] = test system: Mus musculus; test: Maximum survival by an optimum dose at 25 mg/kg in treated to that of untreated mice; type: functional
[7] = test system: Mus musculus; test: Maximum survival by an optimum dose at 3 mg/kg in treated to that of untreated mice; type: functional
[8] = test system: Mus musculus; test: Maximum survival by an optimum dose at 7 mg/kg in treated to that of untreated mice; type: functional
[9] = test system: Mus musculus; test: Maximum survival by an optimum dose at 60 mg/kg in treated to that of untreated mice; type: functional
[10] = test system: Mus musculus; test: Maximum survival by an optimum dose at 30 mg/kg in treated to that of untreated mice; type: functional
[11] = test system: Mus musculus; test: Maximum survival by an optimum dose at 100 mg/kg in treated to that of untreated mice; type: functional
[12] = test system: Mus musculus; test: Maximum survival by an optimum dose at 6 mg/kg in treated to that of untreated mice; type: functional
[13] = test system: Mus musculus; test: Maximum survival by an optimum dose at 80 mg/kg in treated to that of untreated mice; type: functional
[14] = test system: Mus musculus; test: Maximum survival by an optimum dose at 20 mg/kg in treated to that of untreated mice; type: functional
[15] = Mus musculus, Sarcoma-180, read-out: ED25

CC(=O)NC1=C(Cl)C(=O)c2ccccc2C1=O
ED25 [1]: 0.01 mmol/kg
ED25 [1, 15]: 2.97 mg/kg
solubility [2]: 106 µg/mL (≈ 425 µM)
Optimal dose [3]: 284%
logP ([4]; read-out: logP): 1.42
LD50 at 120 h [5]: 11 mg/kg

O=C1C=C(O)C(=O)c2ccccc21 [LAWSONE]
ED25 [1]: 0.19 mmol/kg
ED25 [1, 15]: 33 mg/kg
solubility [2]: 255 µg/mL (≈ 1460 µM)
Optimal dose [6]: 104%
logP ([4]; read-out: logP): 1.07
LD50 at 120 h [5]: 100 mg/kg

O=C1C=CC(=O)c2ccccc21 [NAPHTHOQUINONE]
ED25 [1]: 0.012 mmol/kg
ED25 [1, 15]: 1.9 mg/kg
solubility [2]: 89.4 µg/mL (≈ 565 µM)
logP ([4]; read-out: logP): 1.74
LD50 at 120 h [5]: 5.5 mg/kg
Optimal dose [7]: 347%

CCCOC1=C(Cl)C(=O)c2ccccc2C1=O
ED25 [1]: 0.01 mmol/kg
ED25 [1, 15]: 2.45 mg/kg
Optimal dose [8]: 271%
logP ([4]; read-out: logP): 2.95
LD50 at 120 h [5]: 20 mg/kg

COC1=CC(=O)c2ccccc2C1=O [2-Methoxy-1,4-naphthoquinone]
ED25 [1]: 0.262 mmol/kg
ED25 [1, 15]: 49.3 mg/kg
solubility [2]: 31.3 µg/mL (≈ 166 µM)
Optimal dose [9]: 154%
logP ([4]; read-out: logP): 1.59
LD50 at 120 h [5]: 320 mg/kg

COC1=C(Cl)C(=O)c2ccccc2C1=O
ED25 [1]: 0.011 mmol/kg
ED25 [1, 15]: 2.49 mg/kg
solubility [2]: 39.3 µg/mL (≈ 177 µM)
Optimal dose [3]: 315%
logP ([4]; read-out: logP): 2.15
LD50 at 120 h [5]: 14 mg/kg

CCOC1=C(Cl)C(=O)c2ccccc2C1=O
ED25 [1]: 0.008 mmol/kg
ED25 [1, 15]: 1.97 mg/kg
solubility [2]: 34.1 µg/mL (≈ 144 µM)
logP ([4]; read-out: logP): 2.61
LD50 at 120 h [5]: 16 mg/kg
Optimal dose [7]: 230%

CC1=CC(=O)c2ccccc2C1=O [MENADIONE]
ED25 [1]: 0.174 mmol/kg
ED25 [1, 15]: 30 mg/kg
solubility [2]: 10.6 µg/mL (≈ 61.6 µM)
logP ([4]; read-out: logP): 2.25
LD50 at 120 h [5]: 150 mg/kg
Optimal dose [10]: 126%

O=C1C(=O)c2ccccc2C(O)=C1C1CCCC1
ED25 [1]: 0.582 mmol/kg
ED25 [1, 15]: 141 mg/kg
solubility [2]: 9.5 µg/mL (≈ 39.2 µM)
Optimal dose [11]: 116%
logP ([4]; read-out: logP): 2.69
LD50 at 120 h [5]: 400 mg/kg

O=C1C(Cl)=C(Cl)C(=O)c2ccccc21 [Dichlon]
ED25 [1]: 0.022 mmol/kg
ED25 [1, 15]: 4.89 mg/kg
logP ([4]; read-out: logP): 3.16
Optimal dose [12]: 189%

O=C1C(Cl)=C(Nc2ccccc2)C(=O)c2ccccc21
ED25 [1]: 0.331 mmol/kg
ED25 [1, 15]: 94 mg/kg
solubility [2]: 2.4 µg/mL (≈ 8.46 µM)
Optimal dose [13]: 117%
logP [4]: 4.04
LD50 at 120 h [5]: 1600 mg/kg

NC1=C(Cl)C(=O)c2ccccc2C1=O
Optimal dose [14]: 112%
ED25 [1]: 0.123 mmol/kg
ED25 [1, 15]: 25.5 mg/kg
solubility [2]: 37.7 µg/mL (≈ 182 µM)
logP ([4]; read-out: logP): 2.08
LD50 at 120 h [5]: 800 mg/kg
